Source: ChEMBL document CHEMBL3593222, “6-Phenoxy-2-phenylbenzoxazoles, novel inhibitors of receptor for advanced glycation end products (RAGE)” (Bioorg Med Chem, 2015)
Activity calls are given as the source filed them. The calls are words filed in the database; no cut-off is given here.

Test system: HT-22
Assay: Neuroprotective activity in mouse HT22 cells assessed as inhibition of amyloid beta-induced cytotoxicity by measuring cell viability at 10 uM after 18 hrs by MTT assay
Assay type: functional
Conditions: HT-22, 18 h
Method in brief: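 Aβ peptide was pretreated in HFIP, dried to a film, redissolved in DMSO, and aggregated at 200 µM in PBS for 24 h at 4 °C. HT22 cells (5000/well) were exposed the next day to 2 µM aggregated Aβ plus 10 µM compound for 18 h. Viability was read by MTT at 570 nm, and percent inhibition was calculated against Aβ with vehicle. Triplicate.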

SMILES	inhibition at 10 µM
CC(C)(C)OC(=O)N1CCN(CCCOc2ccc(-c3nc4ccc(Oc5ccc(F)cc5)cc4o3)cc2)CC1	62.3%
CC(C)(C)OC(=O)N1CCN(CCCOc2ccc(-c3nc4ccc(Oc5cccc(C(F)(F)F)c5)cc4o3)cc2)CC1	56.2%
CC(C)OC(=O)N1CCN(CCCOc2ccc(-c3nc4ccc(Oc5ccc(Cl)cc5)cc4o3)cc2)CC1	54.4%
CC(C)(C)OC(=O)N1CCN(CCOc2ccc(-c3nc4ccc(Oc5ccc(Cl)cc5)cc4o3)cc2)CC1	50.6%

Test system: HT-22
Assay: (§1) Cytotoxicity against mouse HT22 cells assessed as cell viability at 10 uM after 18 hrs by MTT assay
Assay type: cell-based
Conditions: ht-22, 18 h, 10 µM
Method in brief: (§2)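 HT22 cells were grown in DMEM with 10% FBS and penicillin/streptomycin at 37 °C in 5% CO2, and seeded at 5000 cells/well. Next day they were exposed to 10 µM compound for 18 h. MTT was then added for 3 h, formazan dissolved in acidic 2-propanol, and OD read at 570 nm. Viability is blank-corrected absorbance relative to control. Run in triplicate.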

SMILES	Activity
Clc1ccc(Oc2ccc3nc(-c4ccc(OCCN5CCOCC5)cc4)oc3c2)cc1	Non-toxic
FC(F)(F)c1ccc(Oc2ccc3nc(-c4ccc(OCCCN5CCOCC5)cc4)oc3c2)cc1	Non-toxic
Clc1ccc(Oc2ccc3nc(-c4ccc(OCCCN5CCCC5)cc4)oc3c2)cc1	Non-toxic
CCN(CC)CCCOc1ccc(-c2nc3ccc(Oc4cccc(C(F)(F)F)c4)cc3o2)cc1	Non-toxic
CCN(CC)CCCOc1ccc(-c2nc3ccc(Oc4ccc(C(F)(F)F)cc4)cc3o2)cc1	Non-toxic
Clc1ccc(Oc2ccc3nc(-c4ccc(OCCCN5CCOCC5)cc4)oc3c2)cc1	Non-toxic
CC(=O)N1CCC(Oc2ccc(-c3nc4ccc(Oc5ccc(Cl)cc5)cc4o3)cc2)CC1	Non-toxic
CC(C)(C)OC(=O)N[C@@H]1CCN(CCCOc2ccc(-c3nc4ccc(Oc5ccc(C(C)(C)C)cc5)cc4o3)cc2)C1	Non-toxic
CC(C)(C)OC(=O)N1CCN(CCCOc2ccc(-c3nc4ccc(Oc5cccc(C(F)(F)F)c5)cc4o3)cc2)CC1	Non-toxic
CC(C)N1CCC(COc2ccc(-c3nc4ccc(Oc5ccc(Cl)cc5)cc4o3)cc2)CC1	Non-toxic
Fc1ccc(Oc2ccc3nc(-c4ccc(OCCCN5CCOCC5)cc4)oc3c2)cc1	Non-toxic
CCOC(=O)N1CCN(CCCOc2ccc(-c3nc4ccc(Oc5ccc(Cl)cc5)cc4o3)cc2)CC1	Non-toxic
CC(C)(C)OC(=O)N1CCC(COc2ccc(-c3nc4ccc(Oc5ccc(Cl)cc5)cc4o3)cc2)CC1	Non-toxic
CC(C)(C)c1ccc(Oc2ccc3nc(-c4ccc(OCCCN5CCOCC5)cc4)oc3c2)cc1	Non-toxic
CC(C)OC(=O)N1CCN(CCCOc2ccc(-c3nc4ccc(Oc5ccc(Cl)cc5)cc4o3)cc2)CC1	Non-toxic
Fc1ccc(Oc2ccc3nc(-c4ccc(OCCCN5CCCCC5)cc4)oc3c2)cc1	Non-toxic
CC(C)(C)OC(=O)N1CCN(CCOc2ccc(-c3nc4ccc(Oc5ccc(Cl)cc5)cc4o3)cc2)CC1	Non-toxic
CCN(CC)CCCOc1ccc(-c2nc3ccc(Oc4ccc(F)cc4)cc3o2)cc1	Non-toxic
N[C@@H]1CCN(CCCOc2ccc(-c3nc4ccc(Oc5ccc(Cl)cc5)cc4o3)cc2)C1	Non-toxic
CC(C)(C)OC(=O)N1CCC(Oc2ccc(-c3nc4ccc(Oc5ccc(Cl)cc5)cc4o3)cc2)CC1	Non-toxic
CC(C)COC(=O)N1CCN(CCCOc2ccc(-c3nc4ccc(Oc5ccc(Cl)cc5)cc4o3)cc2)CC1	Non-toxic
COC(=O)N1CCN(CCCOc2ccc(-c3nc4ccc(Oc5ccc(Cl)cc5)cc4o3)cc2)CC1	Non-toxic
FC(F)(F)c1cccc(Oc2ccc3nc(-c4ccc(OCCCN5CCOCC5)cc4)oc3c2)c1	Non-toxic
CC(C)(C)c1ccc(Oc2ccc3nc(-c4ccc(OCCCN5CCCC5)cc4)oc3c2)cc1	Non-toxic
N[C@H]1CCN(CCCOc2ccc(-c3nc4ccc(Oc5ccc(Cl)cc5)cc4o3)cc2)C1	Non-toxic

Test system: not listed separately
Assay: as §1
Assay type: cell-based, HT-22
Conditions: HT22 cells, read-out: Activity
Method in brief: as §2

SMILES	viability at 18 h, 10 µM
CC(C)(C)OC(=O)N[C@H]1CCN(CCCOc2ccc(-c3nc4ccc(Oc5ccc(C(C)(C)C)cc5)cc4o3)cc2)C1	8.2%
CC(C)(C)OC(=O)N1CCN(CCCOc2ccc(-c3nc4ccc(Oc5ccc(C(F)(F)F)cc5)cc4o3)cc2)CC1	7.9%
OCCN1CCN(CCCOc2ccc(-c3nc4ccc(Oc5ccc(Cl)cc5)cc4o3)cc2)CC1	3.3%
Clc1ccc(Oc2ccc3nc(-c4ccc(OCCCN5CCNCC5)cc4)oc3c2)cc1	18.5%
CC(C)(C)c1ccc(Oc2ccc3nc(-c4ccc(OCCCN5CC[C@H](N)C5)cc4)oc3c2)cc1	60.3%
CC(C)N1CCC(Oc2ccc(-c3nc4ccc(Oc5ccc(Cl)cc5)cc4o3)cc2)CC1	86.5%
CC(C)(C)OC(=O)N[C@@H]1CCN(CCCOc2ccc(-c3nc4ccc(Oc5ccc(Cl)cc5)cc4o3)cc2)C1	63.2%
CCN1CCC(Oc2ccc(-c3nc4ccc(Oc5ccc(Cl)cc5)cc4o3)cc2)CC1	38.2%
CC(C)(C)OC(=O)N[C@H]1CCN(CCCOc2ccc(-c3nc4ccc(Oc5ccc(Cl)cc5)cc4o3)cc2)C1	58.2%
CC(C)(C)c1ccc(Oc2ccc3nc(-c4ccc(OCCCN5CC[C@@H](N)C5)cc4)oc3c2)cc1	12.8%
Clc1ccc(Oc2ccc3nc(-c4ccc(OCC5CCNCC5)cc4)oc3c2)cc1	29%
CCN1CCC(COc2ccc(-c3nc4ccc(Oc5ccc(Cl)cc5)cc4o3)cc2)CC1	4.1%
CC(C)(C)OC(=O)N1CCN(CCCOc2ccc(-c3nc4ccc(Oc5ccc(F)cc5)cc4o3)cc2)CC1	15.2%
Clc1ccc(Oc2ccc3nc(-c4ccc(OCCN5CCCCC5)cc4)oc3c2)cc1	21.4%
CN1CCC(Oc2ccc(-c3nc4ccc(Oc5ccc(Cl)cc5)cc4o3)cc2)CC1	74.3%
Clc1ccc(Oc2ccc3nc(-c4ccc(OC5CCNCC5)cc4)oc3c2)cc1	20.6%
CCN(CC)CCCOc1ccc(-c2nc3ccc(Oc4ccc(C(C)(C)C)cc4)cc3o2)cc1	74.1%
CC(=O)N1CCC(COc2ccc(-c3nc4ccc(Oc5ccc(Cl)cc5)cc4o3)cc2)CC1	32.7%
CN1CCN(CCCOc2ccc(-c3nc4ccc(Oc5ccc(Cl)cc5)cc4o3)cc2)CC1	69.3%
CC(C)(C)C1CCN(CCCOc2ccc(-c3nc4ccc(Oc5ccc(Cl)cc5)cc4o3)cc2)CC1	32.2%
FC(F)(F)c1ccc(Oc2ccc3nc(-c4ccc(OCCCN5CCCCC5)cc4)oc3c2)cc1	93.4%
CCN(CC)CCCOc1ccc(-c2nc3ccc(Oc4ccc(Cl)cc4)cc3o2)cc1	32.1%
CC(C)(C)c1ccc(Oc2ccc3nc(-c4ccc(OCCCN5CCCCC5)cc4)oc3c2)cc1	49.4%
Clc1ccc(Oc2ccc3nc(-c4ccc(OCCCN5CCCCC5)cc4)oc3c2)cc1	32.4%
FC(F)(F)c1cccc(Oc2ccc3nc(-c4ccc(OCCCN5CCCCC5)cc4)oc3c2)c1	4.4%
CCN(CC)CCOc1ccc(-c2nc3ccc(Oc4ccc(Cl)cc4)cc3o2)cc1	85.2%

Target: Advanced glycosylation end product-specific receptor (Homo sapiens) (UniProt Q15109)
Assay: Inhibition of human RAGE-amyloid beta-42 interaction at 4 uM preincubated for 30 mins measured after 1 hr by FRET assay relative to control
Conditions: not given
Method in brief: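 Biotinylated human RAGE (2.5 µg) was premixed with 200 ng Cy3-streptavidin in PBS for 30 min at rt. Aβ42-FITC (50 µL of 40 nM) and compound (50 µL of 4 µM) were then added, in 200 µL final volume with 0.1% DMSO. Fluorescence was read 1 h later. FRET efficiency was computed from donor emission with and without acceptor, and percent inhibition was taken against vehicle. Triplicate.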

Sequence of Advanced glycosylation end product-specific receptor (Homo sapiens) (Q15109 whole entry): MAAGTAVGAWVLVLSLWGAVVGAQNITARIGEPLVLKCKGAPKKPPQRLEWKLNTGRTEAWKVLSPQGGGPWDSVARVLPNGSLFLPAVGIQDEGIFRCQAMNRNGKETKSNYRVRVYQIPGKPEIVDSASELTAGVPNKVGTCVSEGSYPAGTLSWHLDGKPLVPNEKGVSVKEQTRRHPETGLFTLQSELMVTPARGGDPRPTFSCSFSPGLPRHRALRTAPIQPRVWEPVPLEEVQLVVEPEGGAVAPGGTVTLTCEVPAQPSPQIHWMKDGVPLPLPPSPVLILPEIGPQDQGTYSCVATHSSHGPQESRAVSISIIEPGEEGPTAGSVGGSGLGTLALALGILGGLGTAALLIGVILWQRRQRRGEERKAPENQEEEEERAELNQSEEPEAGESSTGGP

SMILES	inhibition
Clc1ccc(Oc2ccc3nc(-c4ccc(OCCN5CCOCC5)cc4)oc3c2)cc1	25.7%
CC(C)(C)OC(=O)N[C@H]1CCN(CCCOc2ccc(-c3nc4ccc(Oc5ccc(C(C)(C)C)cc5)cc4o3)cc2)C1	61.6%
CC(C)(C)OC(=O)N1CCN(CCCOc2ccc(-c3nc4ccc(Oc5ccc(C(F)(F)F)cc5)cc4o3)cc2)CC1	27.8%
OCCN1CCN(CCCOc2ccc(-c3nc4ccc(Oc5ccc(Cl)cc5)cc4o3)cc2)CC1	3.3%
FC(F)(F)c1ccc(Oc2ccc3nc(-c4ccc(OCCCN5CCOCC5)cc4)oc3c2)cc1	32.1%
Clc1ccc(Oc2ccc3nc(-c4ccc(OCCCN5CCNCC5)cc4)oc3c2)cc1	42.7%
CC(C)(C)c1ccc(Oc2ccc3nc(-c4ccc(OCCCN5CC[C@H](N)C5)cc4)oc3c2)cc1	54.7%
CC(C)N1CCC(Oc2ccc(-c3nc4ccc(Oc5ccc(Cl)cc5)cc4o3)cc2)CC1	12.7%
Clc1ccc(Oc2ccc3nc(-c4ccc(OCCCN5CCCC5)cc4)oc3c2)cc1	inactive
CC(C)(C)OC(=O)N[C@@H]1CCN(CCCOc2ccc(-c3nc4ccc(Oc5ccc(Cl)cc5)cc4o3)cc2)C1	90.2%
CCN1CCC(Oc2ccc(-c3nc4ccc(Oc5ccc(Cl)cc5)cc4o3)cc2)CC1	15.3%
CC(C)(C)OC(=O)N[C@H]1CCN(CCCOc2ccc(-c3nc4ccc(Oc5ccc(Cl)cc5)cc4o3)cc2)C1	16.6%
CC(C)(C)c1ccc(Oc2ccc3nc(-c4ccc(OCCCN5CC[C@@H](N)C5)cc4)oc3c2)cc1	inactive
CCN(CC)CCCOc1ccc(-c2nc3ccc(Oc4cccc(C(F)(F)F)c4)cc3o2)cc1	24.1%
CCN(CC)CCCOc1ccc(-c2nc3ccc(Oc4ccc(C(F)(F)F)cc4)cc3o2)cc1	34.9%
Clc1ccc(Oc2ccc3nc(-c4ccc(OCC5CCNCC5)cc4)oc3c2)cc1	inactive
CCN1CCC(COc2ccc(-c3nc4ccc(Oc5ccc(Cl)cc5)cc4o3)cc2)CC1	2.1%
Clc1ccc(Oc2ccc3nc(-c4ccc(OCCCN5CCOCC5)cc4)oc3c2)cc1	inactive
CC(=O)N1CCC(Oc2ccc(-c3nc4ccc(Oc5ccc(Cl)cc5)cc4o3)cc2)CC1	20%
CC(C)(C)OC(=O)N[C@@H]1CCN(CCCOc2ccc(-c3nc4ccc(Oc5ccc(C(C)(C)C)cc5)cc4o3)cc2)C1	26.8%
CC(C)(C)OC(=O)N1CCN(CCCOc2ccc(-c3nc4ccc(Oc5ccc(F)cc5)cc4o3)cc2)CC1	21%
Clc1ccc(Oc2ccc3nc(-c4ccc(OCCN5CCCCC5)cc4)oc3c2)cc1	18.5%
CC(C)(C)OC(=O)N1CCN(CCCOc2ccc(-c3nc4ccc(Oc5cccc(C(F)(F)F)c5)cc4o3)cc2)CC1	22.8%
CC(C)N1CCC(COc2ccc(-c3nc4ccc(Oc5ccc(Cl)cc5)cc4o3)cc2)CC1	26.2%
Fc1ccc(Oc2ccc3nc(-c4ccc(OCCCN5CCOCC5)cc4)oc3c2)cc1	56.7%
CCOC(=O)N1CCN(CCCOc2ccc(-c3nc4ccc(Oc5ccc(Cl)cc5)cc4o3)cc2)CC1	6.6%

SMILES	inhibition
CC(C)(C)OC(=O)N1CCC(COc2ccc(-c3nc4ccc(Oc5ccc(Cl)cc5)cc4o3)cc2)CC1	inactive
CC(C)(C)c1ccc(Oc2ccc3nc(-c4ccc(OCCCN5CCOCC5)cc4)oc3c2)cc1	inactive
CC(C)OC(=O)N1CCN(CCCOc2ccc(-c3nc4ccc(Oc5ccc(Cl)cc5)cc4o3)cc2)CC1	25.9%
Fc1ccc(Oc2ccc3nc(-c4ccc(OCCCN5CCCCC5)cc4)oc3c2)cc1	30.3%
CN1CCC(Oc2ccc(-c3nc4ccc(Oc5ccc(Cl)cc5)cc4o3)cc2)CC1	19.5%
CC(C)(C)OC(=O)N1CCN(CCOc2ccc(-c3nc4ccc(Oc5ccc(Cl)cc5)cc4o3)cc2)CC1	24.6%
Clc1ccc(Oc2ccc3nc(-c4ccc(OC5CCNCC5)cc4)oc3c2)cc1	20.6%
CCN(CC)CCCOc1ccc(-c2nc3ccc(Oc4ccc(C(C)(C)C)cc4)cc3o2)cc1	inactive
CC(=O)N1CCC(COc2ccc(-c3nc4ccc(Oc5ccc(Cl)cc5)cc4o3)cc2)CC1	inactive
CCN(CC)CCCOc1ccc(-c2nc3ccc(Oc4ccc(F)cc4)cc3o2)cc1	5.4%
CN1CCN(CCCOc2ccc(-c3nc4ccc(Oc5ccc(Cl)cc5)cc4o3)cc2)CC1	24.3%
CC(C)(C)C1CCN(CCCOc2ccc(-c3nc4ccc(Oc5ccc(Cl)cc5)cc4o3)cc2)CC1	16.6%
N[C@@H]1CCN(CCCOc2ccc(-c3nc4ccc(Oc5ccc(Cl)cc5)cc4o3)cc2)C1	19.6%
FC(F)(F)c1ccc(Oc2ccc3nc(-c4ccc(OCCCN5CCCCC5)cc4)oc3c2)cc1	44.3%
CC(C)(C)OC(=O)N1CCC(Oc2ccc(-c3nc4ccc(Oc5ccc(Cl)cc5)cc4o3)cc2)CC1	inactive
CCN(CC)CCCOc1ccc(-c2nc3ccc(Oc4ccc(Cl)cc4)cc3o2)cc1	4.9%
CC(C)COC(=O)N1CCN(CCCOc2ccc(-c3nc4ccc(Oc5ccc(Cl)cc5)cc4o3)cc2)CC1	41.2%
COC(=O)N1CCN(CCCOc2ccc(-c3nc4ccc(Oc5ccc(Cl)cc5)cc4o3)cc2)CC1	inactive
CC(C)(C)c1ccc(Oc2ccc3nc(-c4ccc(OCCCN5CCCCC5)cc4)oc3c2)cc1	inactive
FC(F)(F)c1cccc(Oc2ccc3nc(-c4ccc(OCCCN5CCOCC5)cc4)oc3c2)c1	inactive
Clc1ccc(Oc2ccc3nc(-c4ccc(OCCCN5CCCCC5)cc4)oc3c2)cc1	2.2%
CC(C)(C)c1ccc(Oc2ccc3nc(-c4ccc(OCCCN5CCCC5)cc4)oc3c2)cc1	inactive
FC(F)(F)c1cccc(Oc2ccc3nc(-c4ccc(OCCCN5CCCCC5)cc4)oc3c2)c1	42.7%
N[C@H]1CCN(CCCOc2ccc(-c3nc4ccc(Oc5ccc(Cl)cc5)cc4o3)cc2)C1	29.9%
CCN(CC)CCOc1ccc(-c2nc3ccc(Oc4ccc(Cl)cc4)cc3o2)cc1	33.5%
